Results reported in the array DNA melting data of Ke et al. (doi:10.1101/2024.01.08.574731).

Legend:
[1] = folding enthalpy; higher = less favourable; fluorescence melt of hairpins on a sequencing array, two-state fit; details: sodium 0.088 M
In short: (§1)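 In 50 mM Na-HEPES pH 8.0 containing 25 mM NaCl, hairpins from the library on a sequenced MiSeq flow cell were imaged for Cy3 fluorescence at 2.5 °C steps up to 60 °C, with Cy3 and quencher oligos annealed. After normalisation to pre-quench Cy3 and to control constructs, two-state fits with bootstrapping gave melting temperature and folding enthalpy. Four replicates were combined by inverse-variance weighting, and fitted temperatures were shifted up by 9.35 °C to match UV melts.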

[2] = melting temperature; fluorescence melt of hairpins on a sequencing array, two-state fit, raised by 9.35 °C to match UV melts; details: sodium 0.088 M
In short: as §1

| Sequence | folding enthalpy [1] [kcal/mol] | Tm [2] [°C] |
| --- | --- | --- |
| GGTTACGGAAACGTGATC (.(.(((....))).).) | -16.3 | 30.4 |
| GGATTTGGAAACAAATTC (.(((((....))))).) | -28.1 | 40.1 |
| CGTCCACGGAAACGTACG (((..(((....)))))) | -15.7 | 28.5 |
| GGTGCGGGAAACCGCATC (.(((((....))))).) | -15.7 | 60.4 |
| GGAGGCGAAAGCCGATCC ((((((....)))..))) | -9.71 | 51.8 |
| GATCTTGGCAAAGATC ((((((....)))))) | -38.9 | 53.2 |
| GCGGCCGAAAGGCATCGC ((((((....)))..))) | -23 | 53.1 |
| GGTCCTGGAAACAGGACC (((((((....))))))) | -30.9 | 69.3 |
| GATCAACCAGTTGATC ((((((....)))))) | -41.9 | 50.4 |
| GAATTTGGAAACGAATTC (((((.(....).))))) | -35.8 | 38.8 |
| GCGTGCGGACGC ((((....)))) | -15.6 | 54.7 |
| GTGAGGGCGAAAGCCCAC (((..(((....)))))) | -11.6 | 46.5 |
| GCTACGCGAAAGCATGGC ((.(.((....)).).)) | -19.7 | 37 |
| GAGCCCGAAAGGGAGCTC ((((((....)))..))) | -20 | 55.6 |
| GATCCGATGTCGGATC ((((((....)))))) | -37.6 | 61.6 |
| GATCCTACGGAGGATC ((((((....)))))) | -35 | 50.9 |
| GATCGGATATCCGATC ((((((....)))))) | -42.9 | 58.3 |
| GCAGACTCGAAAGAGTGC (((..(((....)))))) | -16 | 43.4 |
| GATCTTCGCGAAGATC ((((((....)))))) | -59 | 55.3 |
| GGACGGAAACGTCC (((((....))))) | -31.9 | 66.4 |
| GACGTAGAAATACGTC ((((((....)))))) | -38.5 | 55 |
| GATCCAGTCATGGATC ((((((....)))))) | -39.8 | 58.3 |
| GATCACTCGTGTGATC ((((((....)))))) | -37.1 | 57.1 |

| Sequence | folding enthalpy [1] [kcal/mol] | Tm [2] [°C] |
| --- | --- | --- |
| GCCACAGGAAACCGTGGC (((((.(....).))))) | -43 | 55.4 |
| GATCAGTATCTGATC ((((((...)))))) | -34.9 | 48.5 |
| GATTGCGAAAGCAGAATC ((((((....)))..))) | -13.8 | 35.4 |
| GCTTCGCGAAAGCTATGC ((.(.((....)).).)) | -13.4 | 43.5 |
| GAGCACGGAAACGTGTTC ((.((((....)))).)) | -26.2 | 51.6 |
| GGCACGGGAAACCATGCC ((((.((....)).)))) | -30.5 | 49.3 |
| GGTAGCCGAAAGGCACC (((.(((....)))))) | -18.7 | 57.5 |
| GGATTTGGAAACAAATCC (((((((....))))))) | -44.3 | 58.2 |
| GAGGTAGCGAAAGCTCTC (((..(((....)))))) | -13.6 | 38 |
| GGGTATTCGAAAGAACCC (((..(((....)))))) | -22 | 34.5 |
| GATCCTCGAAAGGATC ((((((....)))))) | -37.2 | 50.4 |
| GATTACGAAAGTACATC ((((((....))).))) | -17.7 | 31.1 |
| GTCTCCGGAAACGAAGAC ((((.((....)).)))) | -25.9 | 41.9 |
| GGCCCCGAAAGGGAAGCC ((((((....)))..))) | -28.2 | 55.4 |
| CGACGCCGGAAACGGTCG (((..(((....)))))) | -18.3 | 44.3 |
| GAGTCGGAAACGACTC ((((((....)))))) | -37.5 | 65.9 |
| GTCCGTCGAAAGACGAC (((.(((....)))))) | -13.4 | 50.6 |
| GAGTGTGGAAACACACTC (((((((....))))))) | -36.1 | 66 |
| GCGATCCCGAAAGGGCGC (((..(((....)))))) | -20.6 | 56.3 |
| GCCCCCGGAAACGGAGGC (((.(((....))).))) | -35 | 54.9 |
| GCTGCGCGAAAGCCTAGC (((..((....))..))) | -15.7 | 42.4 |
| GATCATTTCAATGATC ((((((....)))))) | -42.2 | 52.3 |
| GTGGTCGAAAGACCCAC ((((((....))).))) | -13.2 | 51.1 |

| Sequence | folding enthalpy [1] [kcal/mol] | Tm [2] [°C] |
| --- | --- | --- |
| GCTTTCTCGAAAGAGAGC (((..(((....)))))) | -17.8 | 33 |
| GATCTGTTTCAGATC ((((((...)))))) | -34.5 | 50.5 |
| GTTTAGGGAAACCTGAAC (((.(((....))).))) | -34.8 | 38.5 |
| GCGACGGGAAACCGTTGC ((.((((....)))).)) | -40 | 61 |
| GATCATAATAATGATC ((((((....)))))) | -35.4 | 45.4 |
| GGATGCGAAAGCATATCC ((((((....)))..))) | -14.9 | 43.8 |
| GATCCACTTTTGGATC ((((((....)))))) | -34.6 | 50.6 |
| GACACGGAAACGTGTC ((((((....)))))) | -34.9 | 67.7 |
| GGCTGTCGAAAGACCGCC (((.(((....))).))) | -36.6 | 56.6 |
| GATCGTGCAAACGATC ((((((....)))))) | -33 | 66.9 |
| GATCAGTGTACTGATC ((((((....)))))) | -33.1 | 59.1 |
| GTACGTCGAAAGACCTAC (((.(((....))).))) | -13.6 | 34.3 |
| GATCGCAAAGGCGATC ((((((....)))))) | -41.9 | 63.9 |
| CGCGTACGGAAACGTGCG (((..(((....)))))) | -23.7 | 50 |
| GTCCAGGGAAACTTGGGC (.(((.(....).))).) | -29 | 34.7 |
| GGCTAGGAAACTAGCC ((((((....)))))) | -34.8 | 60.4 |
| GGGACCGAAAGGTGACCC ((((((....)))..))) | -17.6 | 45.6 |
| GATCACGACGTGATC ((((((...)))))) | -30.6 | 64.6 |
| GGAGGGGGAAACTCCTCC (((((.(....).))))) | -32.6 | 53.8 |
| GTGGACCGAAAGGTTCAC (((.(((....))).))) | -36.7 | 59.8 |
| GTGTTCGAAAGAACCAC ((((((....))).))) | -13.3 | 43.5 |
| GATCTGATTACAGATC ((((((....)))))) | -40.5 | 50 |
| GCGACGCGAAAGCCACGC (((..((....))..))) | -17.7 | 48.7 |

| Sequence | folding enthalpy [1] [kcal/mol] | Tm [2] [°C] |
| --- | --- | --- |
| GCCCGCTCGAAAGAGGGC (((..(((....)))))) | -40.6 | 54.6 |
| GGCACCGAAAGGTTAGCC ((((((....)))..))) | -28.9 | 50.8 |
| GGGACCGAAAGGTACCC ((((((....))).))) | -18.9 | 64.1 |
| GTCACTGGAAACAGCGAC (((.(((....))).))) | -35.2 | 47.2 |
| GAGACCGAAAGGTTCTC ((((((....))).))) | -22.3 | 54.2 |
| GGAGACGAAAGTCACTCC ((((((....)))..))) | -13.3 | 37.6 |
| GGGTGGCGAAAGCCCCC (((.(((....)))))) | -17.3 | 66.9 |
| ACATCGAAAGATGT (((((....))))) | -19.6 | 52.6 |
| GTACGCGAAAGCGTTTAC ((((((....)))..))) | -7.31 | 29.1 |
| GAGGTCACGAAAGTGCTC (((..(((....)))))) | -13.4 | 30.7 |
| GGAGTTGAAAAACTCC ((((((....)))))) | -36.2 | 55.7 |
| GAGTGAGGAAACTCACCC (.(((((....))))).) | -13.9 | 39.4 |
| GATCCGCCAACGGATC ((((((....)))))) | -36 | 57.7 |
| GAGTGCGAAAGCACCCTC ((((((....)))..))) | -10.4 | 45.1 |
| GATCGGAACTCCGATC ((((((....)))))) | -45.1 | 55.2 |
| GCTAGGACGAAAGTCAGC (((..(((....)))))) | -16.6 | 42.7 |
| GCTCGGCGAAAGCCATGC ((..(((....)))..)) | -10.7 | 49.8 |
| GATCTACTCATAGATC ((((((....)))))) | -35.5 | 41.7 |
| GGTGTCGAAAGACAAACC ((((((....)))..))) | -16.6 | 44.4 |
| GTCCTTCGAAAGAACGAC (((.(((....))).))) | -23.3 | 33.5 |
| GCACGCGAAAGCGGGTGC ((((((....)))..))) | -17.4 | 66.1 |
| GGGTGCGAAAGCATCCC ((((((....))).))) | -18.5 | 65.2 |
| GCGTGAGAAATCACGC ((((((....)))))) | -29.5 | 69 |
